This note sets out measurements from ChEMBL document CHEMBL1127598, “Synthesis of a series of 4-(arylethynyl)-6-chloro-4-cyclopropyl-3,4-dihydroquinazolin-2(1H)-ones as novel non-nucleoside HIV-1 reverse transcriptase inhibitors” (J Med Chem, 1994).

A value given as a limit tells only on which side of the number the result lay.

The target of assay [1] is Human immunodeficiency virus type 1 reverse transcriptase (Human immunodeficiency virus 1, UniProt Q72547). Kind of assay: Ability to inhibit HIV-1 Reverse Transcriptase (RT) using an rC-dG template/primer.
Assay [2] deals with MT4. In words: Concentration of compound which inhibited greater than 95% the spread of infection of cultured MT-4 cells. The assay is classed as functional, Homo sapiens. Put shortly: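 MT-4 cells infected with HIV-1 strain IIIb. The spread of infection was measured by p24 core antigen ELISA. The CIC95 is the lowest compound concentration that inhibited spread of infection by more than 95%.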

Assay [3] deals with MT4. Kind of assay: Compound was evaluated for the anti-viral activity against cultured MT-4 cells. The assay is classed as functional, Homo sapiens.

Usually IC50 stands for the concentration that inhibits the measured activity by half. The low end stands for higher potency, the high end for lower potency. `O=C1Nc2ccc(Cl)cc2C(C#Cc2cccnc2)(C2CC2)N1` (stereo not drawn): the IC50 in assay [1] amounted to 0.0645 µM. The molecule `O=C1Nc2ccc(Cl)cc2C(C#Cc2cncnc2)(C2CC2)N1` (stereo not drawn) gave a concentration for half-maximal inhibition (IC50) in assay [1] of 1.5 µM. For `O=C1Nc2ccc(Cl)cc2[C@@](C#Cc2ccccn2)(C2CC2)N1`, in assay [1], half-maximal inhibition (IC50) required 0.012 µM.

As to `O=C1Nc2ccc(Cl)cc2C(C#Cc2ncccn2)(C2CC2)N1` (stereo not drawn), in assay [1], the IC50 was determined as 0.13 µM.

With `O=C1Nc2ccc(Cl)cc2[C@](C#Cc2ccccn2)(C2CC2)N1`, the concentration for half-maximal inhibition (IC50) in assay [1] is 9.3 µM. Molecule `O=C1Nc2ccc(Cl)cc2C(C#Cc2ccccn2)(C2CC2)N1` (stereo not drawn) came in with a ClC95 with MT4 [2] of 25 nM. The molecule further yielded an IC50 in assay [1] of 0.0232 µM. Consider `CN1C(=O)Nc2ccc(Cl)cc2C1(C#Cc1ccccn1)C1CC1` (stereo not drawn), for which the IC50 in assay [1] was determined as 0.0196 µM. As to `O=C1Nc2ccc(Cl)cc2C(C#Cc2ccco2)(C2CC2)N1` (stereo not drawn), it took 0.0092 µM to reach half-maximal inhibition in assay [1] (IC50). In the assay with MT4 [3], `CC(C)=CCN1Cc2cccc3nc(S)n(c23)C[C@H]1C` had a ClC95 of 200 nM. The same molecule yielded a concentration for half-maximal inhibition (IC50) in assay [1] of 0.07 µM. Consider `O=C1Nc2ccc(Cl)cc2C(C#Cc2nccs2)(C2CC2)N1` (stereo not drawn), for which the ClC95 with MT4 [3] is listed as 12 nM. For the same molecule, the concentration for half-maximal inhibition (IC50) in assay [1] is 0.0109 µM.

Molecule `O=C1Nc2ccc(Cl)cc2C(C#Cc2ccncc2)(C2CC2)N1` (stereo not drawn) had an IC50 in assay [1] of 0.45 µM.

The molecule `O=C1Nc2ccc(Cl)cc2C(C#Cc2ccccc2)(C2CC2)N1` (stereo not drawn) registered a ClC95 in the assay on MT4 [2] of 100 nM. The molecule further registered a 50% inhibitory concentration (IC50) in assay [1] of 0.0177 µM. In the case of `N#Cc1ccccc1C#CC1(C2CC2)NC(=O)Nc2ccc(Cl)cc21` (stereo not drawn), the ClC95 in the assay with MT4 [3] is given as 12 nM. The molecule also gave a concentration for half-maximal inhibition (IC50) in assay [1] of 0.0108 µM. `O=C1Nc2ccc(Cl)cc2C(C#Cc2cnccn2)(C2CC2)N1` (stereo not drawn): the IC50 in assay [1] worked out at 0.27 µM. Molecule `O=C1Nc2ccc(Cl)cc2C(C#Cc2cc([N+](=O)[O-])ccn2)(C2CC2)N1` (stereo not drawn) returned a half-inhibitory concentration (IC50) in assay [1] above 10 µM.

The molecule `O=C1Nc2ccc(Cl)cc2C(C#Cc2ccccc2[N+](=O)[O-])(C2CC2)N1` (stereo not drawn) had a 50% inhibitory concentration (IC50) in assay [1] of 0.0128 µM.

In the assay on MT4 [3], `CCc1cc(NCc2nc3c(Cl)ccc(Cl)c3o2)c(O)nc1C` [L-697661] displayed a ClC95 of 50 nM. Consider `Cc1ccnc2c1NC(=O)c1cccnc1N2C1CC1` [NEVIRAPINE], for which the ClC95 in the assay with MT4 [3] is recorded as 100 nM.
